Activity calls are given as the source filed them. The calls are words filed in the database; no cut-off is given here.
Key:
[1] = target: Prostaglandin G/H synthase 1 (Ovis aries) (UniProt P05979); assay: Inhibition of ram seminal vesicles COX-1 using arachidonic acid as substrate at 50 ug/ml preincubated for 5 mins followed by substrate addition after 20 mins by competitive PGE2 EIA method
[2] = target: T1, Prostaglandin G/H synthase 2 (Ovis aries, UniProt P79208); assay: Inhibition of sheep placental cotyledons COX-2 using arachidonic acid as substrate preincubated for 5 mins followed by substrate addition after 20 mins by competitive PGE2 EIA method
T1 sequence (P79208 whole entry): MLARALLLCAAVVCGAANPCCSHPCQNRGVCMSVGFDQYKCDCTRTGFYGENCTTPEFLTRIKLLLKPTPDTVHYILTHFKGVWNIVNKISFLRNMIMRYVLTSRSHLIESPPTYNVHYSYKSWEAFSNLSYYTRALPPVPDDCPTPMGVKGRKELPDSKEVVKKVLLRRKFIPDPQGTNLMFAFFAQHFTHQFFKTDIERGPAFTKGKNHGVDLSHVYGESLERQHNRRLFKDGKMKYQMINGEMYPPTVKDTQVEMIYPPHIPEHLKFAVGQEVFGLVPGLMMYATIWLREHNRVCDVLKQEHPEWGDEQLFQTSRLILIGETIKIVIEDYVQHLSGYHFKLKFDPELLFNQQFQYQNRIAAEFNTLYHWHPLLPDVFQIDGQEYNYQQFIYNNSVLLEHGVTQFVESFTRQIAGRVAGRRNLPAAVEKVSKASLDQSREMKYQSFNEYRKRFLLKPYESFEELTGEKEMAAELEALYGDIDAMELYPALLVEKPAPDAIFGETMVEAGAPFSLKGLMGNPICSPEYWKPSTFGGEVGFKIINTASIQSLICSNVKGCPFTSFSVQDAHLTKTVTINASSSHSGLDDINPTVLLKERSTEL
How it was run: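 Purified sheep placental PGHS-2 at 0.2 units/well in 0.1 M Tris/HCl with 18 mM epinephrine hydrogen tartrate, hematin and Na EDTA. Samples were preincubated for 5 min at room temperature, then arachidonic acid in ethanol was added to start the reaction. After 20 min at 37 °C the reaction was stopped with 10% formic acid. PGE2 was measured by competitive EIA absorbance, and inhibition was calculated relative to a blank.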

[3] = target: T2, Prostaglandin G/H synthase 2 (Homo sapiens) (UniProt P35354); assay: Inhibition of COX2 in differentiated human THP1 cells assessed as […] LPS-induced COX2 gene expression at 50 ug/ml preincubated for 1 hr followed by LPS induction measured after 3 hrs by real-time PCR analysis; type: cell-based; conditions: THP-1
T2 sequence (whole entry): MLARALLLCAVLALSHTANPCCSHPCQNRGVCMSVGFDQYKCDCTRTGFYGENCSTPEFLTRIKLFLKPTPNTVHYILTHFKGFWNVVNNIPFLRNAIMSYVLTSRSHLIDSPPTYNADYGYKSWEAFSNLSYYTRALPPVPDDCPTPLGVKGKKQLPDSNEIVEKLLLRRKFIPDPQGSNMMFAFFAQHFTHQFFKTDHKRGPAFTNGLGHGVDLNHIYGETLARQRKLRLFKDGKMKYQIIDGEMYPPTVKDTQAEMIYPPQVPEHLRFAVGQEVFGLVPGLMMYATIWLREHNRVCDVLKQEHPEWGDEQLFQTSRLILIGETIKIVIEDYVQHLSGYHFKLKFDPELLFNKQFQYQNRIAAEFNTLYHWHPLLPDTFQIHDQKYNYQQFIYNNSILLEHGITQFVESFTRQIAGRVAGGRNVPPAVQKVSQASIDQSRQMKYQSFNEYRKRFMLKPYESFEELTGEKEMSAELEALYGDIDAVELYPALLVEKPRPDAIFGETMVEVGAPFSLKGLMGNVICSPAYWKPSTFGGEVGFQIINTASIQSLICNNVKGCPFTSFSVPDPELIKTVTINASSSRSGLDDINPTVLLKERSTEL
How it was run: (§1)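 THP-1 monocytes differentiated to macrophages with 12 nM PMA for 48 h. Cells were treated with compound ([…]) for 1 h, with 0.1% DMSO as calibrator. They were then stimulated with LPS O55:B5 at 7.5 ng/ml, except the DMSO well, for another 3 h. Cells were washed twice with cold PBS. Total RNA was extracted and reverse-transcribed. TaqMan qPCR was run in duplicate with GAPDH as reference.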

[4] = Downregulation of NF-kappaB1 gene expression in differentiated human THP1 cells stimulated with LPS at 50 ug/ml preincubated for 1 hr followed by LPS stimulation measured after 3 hrs by real-time PCR analysis; type: functional, cell-based; conditions: THP-1
How it was run: as §1

Prostaglandin G/H synthase 1 (Ovis aries), sequence (P05979 whole entry, looked up): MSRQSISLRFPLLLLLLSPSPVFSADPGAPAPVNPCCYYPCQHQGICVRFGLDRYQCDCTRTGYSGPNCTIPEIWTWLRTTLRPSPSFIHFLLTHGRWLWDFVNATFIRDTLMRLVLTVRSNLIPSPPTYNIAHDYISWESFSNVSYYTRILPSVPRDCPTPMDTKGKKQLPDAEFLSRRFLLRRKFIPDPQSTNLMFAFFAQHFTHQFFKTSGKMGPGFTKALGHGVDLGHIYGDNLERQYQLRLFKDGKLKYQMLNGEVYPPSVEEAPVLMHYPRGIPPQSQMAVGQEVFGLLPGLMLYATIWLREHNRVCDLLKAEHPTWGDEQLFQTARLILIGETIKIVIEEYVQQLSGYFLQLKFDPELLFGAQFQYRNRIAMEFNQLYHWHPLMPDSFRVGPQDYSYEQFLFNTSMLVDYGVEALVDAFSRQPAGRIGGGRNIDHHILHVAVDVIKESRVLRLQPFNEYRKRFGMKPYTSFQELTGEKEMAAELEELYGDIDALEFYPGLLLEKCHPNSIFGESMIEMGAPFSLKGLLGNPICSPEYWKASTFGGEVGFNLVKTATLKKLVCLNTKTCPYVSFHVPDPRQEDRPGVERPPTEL

Row | SMILES | inhibition [1] | IC50 [2] [µM] | inhibition [3] | Activity [4]
1 | CC1=CC(c2ccc(Br)cc2)NC(=S)N1 (racemic) | 15.4% |  |  | 
2 | CC1=CC(c2ccc([N+](=O)[O-])cc2)NC(=S)N1 (racemic) | 29.8% |  |  | 
3 | CC1=CC(c2ccc(Cl)cc2)NC(=S)N1 (racemic) | 10.3% |  |  | 
4 | CC1=CC(c2ccccc2[N+](=O)[O-])NC(=S)N1 (racemic) | 53% | 50 | Active | Active
5 | CC1=CC(c2ccccc2)NC(=S)N1 (stereo unspecified) | inactive |  | Active | Active

Now from value to molecule, other results behind:

Row | inhibition [1] | IC50 [2] [µM] | SMILES | inhibition [3] | Activity [4]
6 | 33.2% |  | COc1ccc(C2C=C(C)NC(=S)N2)cc1 (racemic) |  | 
7 | 0.92% |  | CC1=CC(c2ccc(C(F)(F)F)cc2)NC(=S)N1 (racemic) |  | 
8 | inactive |  | CC1=CC(C(C)C)NC(=S)N1 (racemic) |  | 
9 | inactive |  | CC1=CC(c2ccc(F)cc2)NC(=S)N1 (racemic) |  | 
10 | 3.06% |  | CC1=CC(c2ccccc2Cl)NC(=S)N1 (racemic) |  | 
11 | inactive |  | CC1=CC(c2ccc(Cl)cc2Cl)NC(=S)N1 (racemic) |  | 

Reference: ChEMBL document CHEMBL3611976, “Synthesis of new 4-phenylpyrimidine-2(1H)-thiones and their potency to inhibit COX-1 and COX-2” (Eur J Med Chem, 2015)
